Results gathered from unrelated publications.
Target: Beta-1 adrenergic receptor (ADRB1, Homo sapiens, UniProt P08588)
Tested at: 10 µM

NS(=O)(=O)c1cc(NC(=O)C2(c3ccccc3Cl)CC2)ccc1Oc1cccc(Cl)c1  inhibition (cell-free assay): -3.09%
CCCNc1nc2ccccc2n1Cc1ccc(Cl)cc1  inhibition (ligand displacement): 19.5%
Oc1cccc(Nc2nc(-c3ccc(F)cc3F)cs2)c1  inhibition (cell-free assay): -36.5%
O=C(Nc1ccc(S(=O)(=O)N2CCC(Cl)CC2)cc1)c1ccc([N+](=O)[O-])o1  inhibition (ligand displacement, radioligand): 1%
CCN(CC)c1ccc(C2Nc3ccc(C(=O)c4ccccc4)cc3NC3=C2C(=O)CC(C)(C)C3)cc1 (centres unmarked)  inhibition (ligand displacement, radioligand): -1%
C[C@H](c1ccc(F)cc1)N(Cc1ccc(Cl)c(C(=O)O)c1)C(=O)c1cnc2ccccc2c1  inhibition (cell-free assay): -0.35%
Ic1cccc2cnccc12  inhibition (ligand displacement, radioligand): 2%
CCN(Cc1ccccc1C(F)(F)F)C(=O)C1CCN(S(=O)(=O)c2ccc3[nH]ncc3c2)CC1  inhibition (ligand displacement, radioligand): 3%
N#Cc1cc(Cn2c(N3CCCC3)nc3ccccc32)ccc1F  inhibition (ligand displacement): -9.19%
O=C(c1ccc(F)cc1)N(Cc1ccccc1)C1CCCCC1  inhibition (cell-free assay): 4%
O=C1N=C(N2CCCCN2)S/C1=C\c1ccc(F)cc1O  inhibition (ligand displacement, radioligand): < 10%
